{"source": "paper PMC2646753", "about": "(Biochemistry, 2008)", "key": {"[1]": {"biological_target": "T1, QacR(E57A) (Staphylococcus aureus, UniProt P0A0N4, E57A)", "T1 sequence (P0A0N4 1-188 E57A)": "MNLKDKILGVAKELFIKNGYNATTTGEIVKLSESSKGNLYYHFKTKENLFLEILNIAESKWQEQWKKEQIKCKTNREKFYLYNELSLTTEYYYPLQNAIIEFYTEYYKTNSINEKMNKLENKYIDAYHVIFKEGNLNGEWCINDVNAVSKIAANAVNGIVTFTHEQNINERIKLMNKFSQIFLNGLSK", "assay": "Intrinsic tryptophan fluorescence quenching, QacR", "assay_type": "binding"}, "[2]": {"biological_target": "T2, QacR(E57Q) (Staphylococcus aureus, UniProt P0A0N4, E57Q)", "T2 sequence (P0A0N4 1-188 E57Q)": "T1 sequence (P0A0N4 1-188 E57A) with A57Q", "assay": "Intrinsic tryptophan fluorescence quenching, QacR", "assay_type": "binding"}, "[3]": {"biological_target": "T3, QacR(E57Q/E58Q) (Staphylococcus aureus, UniProt P0A0N4, E57Q/E58Q)", "T3 sequence (P0A0N4 1-188 E57Q/E58Q)": "T1 sequence (P0A0N4 1-188 E57A) with A57Q, E58Q", "assay": "Intrinsic tryptophan fluorescence quenching, QacR", "assay_type": "binding"}, "[4]": {"biological_target": "T4, wt QacR (Staphylococcus aureus, UniProt P0A0N4)", "T4 sequence (P0A0N4 1-188)": "T1 sequence (P0A0N4 1-188 E57A) with A57E", "assay": "Isothermal titration calorimetry, wt QacR", "assay_type": "binding"}, "[5]": {"biological_target": "T2, QacR(E57Q)", "assay": "Isothermal titration calorimetry, QacR", "assay_type": "binding"}, "[6]": {"biological_target": "T5, QacR(E58Q) (Staphylococcus aureus, UniProt P0A0N4, E58Q)", "T5 sequence (P0A0N4 1-188 E58Q)": "T1 sequence (P0A0N4 1-188 E57A) with A57E, E58Q", "assay": "Isothermal titration calorimetry, QacR", "assay_type": "binding"}, "[7]": {"biological_target": "T3, QacR(E57Q/E58Q)", "assay": "Isothermal titration calorimetry, QacR", "assay_type": "binding"}, "[8]": {"tested_on": "mutant QacR proteins", "assay": "Intrinsic tryptophan fluorescence quenching, mutant QacR proteins compared to wt", "assay_type": "binding, Staphylococcus aureus", "settings": "all mutant QacR proteins of Table 2 vs wt QacR", "summary_of_the_method": "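C-terminally His6-tagged QacR variants were expressed in E. coli DH5α, Ni2+-NTA purified, and dialysed into 1 M NaCl, 20 mM Tris-HCl, 5% glycerol, pH 7.5. Kd was derived from quenching of intrinsic tryptophan fluorescence intensity on ligand titration. Ligands came from 2.5 mM stocks in water, diluted in 100 mM NaCl, 15 mM Tris-HCl, 2.5% glycerol, pH 7.5. Each Kd is the mean of three independent experiments.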"}}, "note": "Numbering of substitutions follows the chain as printed."}
{"molecule": "COc1ccc2cc3[n+](cc2c1OC)CCc1cc2c(cc1-3)OCO2", "note": "[Be, berberine]", "values": [{"measurement": "Kd", "setting": "[1]", "value": "1880 ± 230", "unit": "nM"}, {"measurement": "Kd", "setting": "[2]", "value": "1390 ± 150", "unit": "nM"}, {"measurement": "Kd", "setting": "[3]", "value": "320 ± 150", "unit": "nM"}, {"measurement": "increase in binding affinity compared to wt QacR", "setting": "[3]; QacR(E57Q/E58Q) vs wt QacR", "value": 9, "unit": "fold"}]}
{"molecule": "Cc1cc(N)c2ccccc2[n+]1CCCCCCCCCC[n+]1c(C)cc(N)c2ccccc21", "note": "[Dq, dequalinium]", "values": [{"measurement": "Kd", "setting": "[4]", "value": "1300 ± 300", "unit": "nM"}, {"measurement": "Kd", "setting": "[5]", "value": "1950 ± 180", "unit": "nM"}, {"measurement": "Kd", "setting": "[6]", "value": "2400 ± 200", "unit": "nM"}, {"measurement": "Kd", "setting": "[7]", "value": "5200 ± 3800", "unit": "nM"}, {"measurement": "decrease in binding affinity compared to wt QacR", "setting": "[7]; QacR(E57Q/E58Q) vs wt QacR, ITC", "value": 4, "unit": "fold"}]}
{"molecule": "CN(C)c1ccc(C(=C2C=CC(=[N+](C)C)C=C2)c2ccccc2)cc1", "note": "[MG, malachite green]", "values": [{"measurement": "Kd", "setting": "[1]", "value": "2980 ± 230", "unit": "nM"}, {"measurement": "Kd", "setting": "[2]", "value": "1770 ± 170", "unit": "nM"}, {"measurement": "Kd", "setting": "[3]", "value": "1990 ± 80", "unit": "nM"}, {"measurement": "change in binding affinity of mutant QacR proteins compared to wt QacR", "setting": "[8]", "value": "≤ 2.4", "unit": "fold"}]}
